Screening results from PubChem BioAssay.
This is a sample that favours compounds with a hit; in the whole collection about 1.6% have one here.
TPT1 inhibitor: inhibitors of Candida albicans tRNA 2'-phosphotransferase TPT1; 300,000 compounds, 0.81% hits; inhibition, % at 5 µM; AID 1962; recombinant caTPT1, FP RNA substrate dephosphorylation;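 active = inhibition above the mean of all tested compounds plus 3 SD, set per screening campaign, cut at about 24% in these data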
CSN inh: blocks human CSN-mediated cullin deneddylation; Q92905; 360,000 compounds, 0.38% hits; Purified CSN, SCF-Nedd8-OG deneddylation, fluorescence polarization; inhibition, % at 12.5 µM;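 active = pattern-corrected inhibition above about 35%, with an unprinted fluorescence ratio check between 0.5 and 1.5, limit read from the data, passing the limit was not always enough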
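Test system: Human Csn5 produced in HEK293T cells | Compound: 12.5 µM single point | Times: 90 min, room temperature | Signal: Fluorescence polarization readout | Read-out basis: % inhibition of substrate cleavage by Csn5 | Controls: no-enzyme wells high, enzyme-with-substrate wells low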
PKA-R1A activ: activates the PKA-R1A holoenzyme complex; P00514+P68181; PKA-R1A dissociation, Cy5-IP20 fluorescence polarization; scaled: DMSO 0%, 113 µM cGMP 100%; activation, % at 11.4 µM; 340,000 compounds, 0.083% hits; AID 504707;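 active = percent activation above the mean of all tested compounds plus 3 SD, cut at about 19% in these data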;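 note: higher means more PKAc released from R1A so a rise in polarization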
Rpn11 inh: Rpn11 (human) deubiquitinase inhibition; O00487; human 26S proteasome, Ub4-pepOG fluorescence polarization; 20S core pre-blocked with epoxomicin; calls only at 20 µM; 360,000 compounds, 0.59% hits; AID 588493;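 active = inhibition at 20 µM, scaled to each plate's controls, above about 33%, limit read from the data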
PKA-R2B act: activators of human PKA-R2B complex | P22694+P31323 | PKA-R2B holoenzyme dissociation, Cy5-IP20 fluorescence polarization; R2B truncated from residue 108, S112A mutant; 0% DMSO only, 100% 113 µM cGMP | activation, % at 11.4 µM | 340,000 compounds, 0.079% hits;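 active = activation above a cutoff set at the mean over all compounds plus 3 SD, cut at about 18% in these data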;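 note: higher means more holoenzyme dissociation and a rise in polarization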
Target sequence (P31323 whole entry, looked up, other chains not shown, the tested form may be a part): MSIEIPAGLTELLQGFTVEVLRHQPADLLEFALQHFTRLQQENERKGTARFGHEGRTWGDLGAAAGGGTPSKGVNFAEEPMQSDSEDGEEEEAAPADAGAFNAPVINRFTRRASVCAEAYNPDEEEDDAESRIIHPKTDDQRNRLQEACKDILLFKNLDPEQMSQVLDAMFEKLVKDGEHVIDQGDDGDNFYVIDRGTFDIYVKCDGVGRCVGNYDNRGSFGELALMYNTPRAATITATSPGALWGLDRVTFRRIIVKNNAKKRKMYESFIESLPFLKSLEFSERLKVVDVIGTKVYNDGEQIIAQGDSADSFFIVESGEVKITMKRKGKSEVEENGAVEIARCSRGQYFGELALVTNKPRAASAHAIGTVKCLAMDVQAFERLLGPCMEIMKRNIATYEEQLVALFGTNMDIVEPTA
HNF4A DNA FP: change in binding of human HNF4 alpha to DNA. P41235. HNF4a-FITC DNA binding, fluorescence polarization, 1 h. activity change, % at 10 µM. 360,000 compounds, 0.3% hits. AID 1224865; in the data active = activity change above about 30%, passing the limit was not always enough
caTPT1 confirm: TPT1 (C. albicans) inhibition, confirmation. shares compounds with TPT1 inhibitor. recombinant caTPT1, fluorescence polarization, RNase T1 coupled. inhibition, % at 5 µM. 2,400 compounds, 74% hits. AID 2149;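 active = inhibition above the primary screen limit, the mean inhibition of all tested compounds plus 3 SD, cut at about 25% in these data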
RNase T1 counter: RNase T1 inhibition in TPT1 counter-screen. AID 2153. RNase T1 cleavage, fluorescence polarization, 1536-well. inhibition, % at 5 µM. shares compounds with TPT1 inhibitor. 2,400 compounds, 83% hits;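 active = inhibition above the solvent-only control well mean plus 3 SD, limit set per screening run, cut at about 23% in these data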;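 note: inhibitors block cleavage so intact labeled substrate keeps polarization high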
Target sequence (P00651 whole entry, looked up): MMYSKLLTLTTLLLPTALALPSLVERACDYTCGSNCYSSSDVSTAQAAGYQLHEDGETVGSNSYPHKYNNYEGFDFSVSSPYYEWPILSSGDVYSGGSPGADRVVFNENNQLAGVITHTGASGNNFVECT
Of the large screens only hits and unclear results are named; the others gave an inactive call (follow-up assays come after a bar, where shown).

CCc1nnc(NC(=O)c2ccc3ccccc3n2)s1	none
COc1cc(N=Nc2ccccc2C(=O)O)ccc1O	none
CCN1CCS/C1=C\C=C\C1=[N+](CC)CCS1	none (no result: TPT1 inhibitor)
COCCN(C(=O)COc1ccccc1C#N)c1c(N)n(Cc2ccccc2)c(=O)[nH]c1=O	none
CCCCCCn1cc(CN2CC(N3CCN(CCN(C)C)CC3)CS2(=O)=O)nn1 (stereo unspecified)	none (no result: TPT1 inhibitor, PKA-R1A activ, Rpn11 inh, PKA-R2B act)
COCCN1C(=O)/C(=C/c2ccc(N3CCCC3)cc2C)SC1=S	TPT1 inhibitor 115.0 (not shown: Rpn11 inh) | caTPT1 confirm 99.0 | RNase T1 counter 99.9
O=C(Nc1ccc(Cl)c(Cl)c1)Oc1ccc(NC(=O)c2ccco2)cc1	none
Cc1ccc(Oc2nnc(-c3cccs3)c3ccccc23)cc1C	none
O=[N+]([O-])c1ccc(Cl)c(C[n+]2cccc3ccccc32)c1	TPT1 inhibitor 59 | caTPT1 confirm inactive | RNase T1 counter inactive
O=C1S/C(=C/c2ccc(N3CCOCC3)o2)C(=O)N1Cc1c(F)cccc1Cl	TPT1 inhibitor 139 (not shown: Rpn11 inh) | caTPT1 confirm 177 | RNase T1 counter 162
CCCCS(=O)(=O)N1CCCC(C(=O)NCCc2ccccc2)C1 (stereo unspecified)	none
CC(NS(=O)(=O)c1ccc([N+](=O)[O-])cc1)C(c1cccs1)N1CCOCC1 (stereo unspecified)	TPT1 inhibitor 36 | caTPT1 confirm inactive | RNase T1 counter inactive
CCOC(=O)c1cn(CC2CC2)c2cc(F)c(F)cc2c1=O	none
O=C(c1ccc(N2CCCC2=O)cc1)N1CCOCC1	TPT1 inhibitor 65.4 | caTPT1 confirm inactive | RNase T1 counter inactive
CN1CCc2c(sc3c2C(=O)NC(c2ccccc2)N3)C1 (stereo unspecified)	TPT1 inhibitor 27 | caTPT1 confirm 31 | RNase T1 counter 45
Cc1cc(NC(=O)CCC(=O)N(CC(=O)NC2CCCC2)c2ccc(C(C)C)cc2)no1	none
Cc1[nH]c2ccccc2c1/C=C/C(=O)c1ccccc1	TPT1 inhibitor 32 (not shown: Rpn11 inh) | caTPT1 confirm 63 | RNase T1 counter 75
COc1ccc(/C=C2/SC(=S)N(Cc3ccccc3)C2=O)cc1O	none (no result: TPT1 inhibitor)
Cc1ccc(-n2c(SCC(=O)NCc3ccco3)nc3c([nH]c4ccccc43)c2=O)cc1	none
CC(=O)c1ccc(Nc2ccc([N+](=O)[O-])c3nonc23)cc1	TPT1 inhibitor 30 | caTPT1 confirm 37 | RNase T1 counter 52
COc1ccc(OC)c(/C=C2\SC(=S)N(Cc3cccnc3)C2=O)c1	TPT1 inhibitor 65.4 | caTPT1 confirm 68.5 | RNase T1 counter 77.5
COc1cc(/C=C2/C(=O)ON=C2C)cc(Cl)c1O	TPT1 inhibitor 42 | caTPT1 confirm 101 | RNase T1 counter 113
CCCN(CCC)C1=N/C(=C\c2ccco2)C(=O)N1c1ccccc1	TPT1 inhibitor 26 | caTPT1 confirm inactive | RNase T1 counter 22
Oc1ccc(/C=N/Nc2ccnc3cc(Cl)ccc23)cc1O	none
CCOC(=O)Cc1csc(NC(=O)c2cccnc2)n1	none
CN(C)CCC1CCN(c2cc(C#N)c(C#N)cc2[N+](=O)[O-])CC1	TPT1 inhibitor 119 | caTPT1 confirm inactive | RNase T1 counter inactive
CCOC(=O)c1sc(N)c(C#N)c1COC(=O)CNC(=O)c1cc(OC)c(OC)c(OC)c1	TPT1 inhibitor 79, CSN inh 71, HNF4A DNA FP 99 (not shown: Rpn11 inh) | caTPT1 confirm 92 | RNase T1 counter 103
O=C1c2ccccc2S(=O)(=O)c2cc(N3CCN(C(=O)c4ccccc4)CC3)ccc21	TPT1 inhibitor 35 (no result: CSN inh, PKA-R1A activ, Rpn11 inh, PKA-R2B act, HNF4A DNA FP) | caTPT1 confirm 61 | RNase T1 counter 70
Cc1ccc(C(=O)NN2C(=O)/C(=C/c3cn(C)c4ccccc34)SC2=S)cc1	TPT1 inhibitor 160 | caTPT1 confirm 80 | RNase T1 counter 86
C/C(=N\N1CCN(c2ccccc2)CC1)c1ccco1	none
COc1ccccc1CNC(=O)C(=O)c1cn(CC(=O)N2CCCC2)c2ccccc12	none
O=C(C1=NN(c2ccccc2)C2C(=O)N(c3ccc(Cl)cc3)C(=O)C12)c1ccccc1 (stereo unspecified)	TPT1 inhibitor 33 | caTPT1 confirm inactive | RNase T1 counter 35
O=C1/C(=C\c2c(NCCOCCO)nc3ccccn3c2=O)SC(=S)N1Cc1ccco1	TPT1 inhibitor 86 (not shown: Rpn11 inh) | caTPT1 confirm 86 | RNase T1 counter 87
O=C(O)Cc1sc(Nc2ccccc2)nc1-c1cccs1	TPT1 inhibitor 42, CSN inh 51, HNF4A DNA FP 45 (not shown: Rpn11 inh) | caTPT1 confirm 36 | RNase T1 counter 46
C/C(=N\NC(=O)c1csc(C)c1C)c1ccc(Cl)s1	none
O=C(N/N=C\c1c(O)ccc2ccccc12)c1ccc(Cn2cccn2)o1	TPT1 inhibitor 40 (not shown: Rpn11 inh) | caTPT1 confirm 45 | RNase T1 counter 49
C=CCN1C(=O)[C@@H]2Cc3c([nH]c4ccccc34)C(c3ccc(O)cc3)N2C1=S (stereo partly specified)	TPT1 inhibitor 78, HNF4A DNA FP 46 (not shown: Rpn11 inh) | caTPT1 confirm 62 | RNase T1 counter 73
COc1ccc2c(Cl)c(C(=O)N/N=C3\CCCC(=O)C3)sc2c1	TPT1 inhibitor 97 (not shown: Rpn11 inh) | caTPT1 confirm 121 | RNase T1 counter 115
COc1ccc(C2=NNC(c3cc(Cl)cc4c3OCOC4)C2)c(O)c1 (stereo unspecified)	TPT1 inhibitor 37 (no result: CSN inh, PKA-R1A activ, Rpn11 inh, PKA-R2B act, HNF4A DNA FP) | caTPT1 confirm inactive | RNase T1 counter 28
Cc1cc(=O)oc2c3c4c(cc12)OCCN4CCC3	TPT1 inhibitor 30.0 | caTPT1 confirm inactive | RNase T1 counter 22.0
CN(C)CCCNc1nc2cc(-c3ccn[nH]3)sc2c(=O)n1C	none (no result: TPT1 inhibitor, PKA-R1A activ, PKA-R2B act)
CCn1c(O)c(/C=C/C=C/C=Nc2ccccc2)sc1=S	none
COC(=O)[C@H](Cc1ccccc1)NC(=O)NCCc1ccc(F)cc1	none (no result: PKA-R1A activ, PKA-R2B act)
Cc1nc(SCc2ccc(F)cc2)n[nH]1	none
CCN1C(=O)[C@@H]2Cc3c([nH]c4ccccc34)C(c3cc(OC)c(OC)c(OC)c3)N2C1=S (stereo partly specified)	TPT1 inhibitor 58 (not shown: Rpn11 inh) | caTPT1 confirm 64 | RNase T1 counter 73
Cc1ccc(/C(C#N)=C\c2ccc(N3CCOCC3)o2)cc1	TPT1 inhibitor 121.4, HNF4A DNA FP 80.5 (not shown: Rpn11 inh) | caTPT1 confirm 153.8 | RNase T1 counter 147.2
